Test results from ChEMBL document CHEMBL4842326, “Design, synthesis and biological evaluation of 3, 4-disubstituted-imidazolidine-2, 5-dione derivatives as HDAC6 selective inhibitors” (Eur J Med Chem, 2021).

Tests used:
[1] = biological target: T1, Protein deacetylase HDAC6 (Homo sapiens, UniProt Q9UBN7); assay: Inhibition of HDAC6 (unknown origin) using Ac-LeuGlyLy-s(Ac)-AMC as substrate preincubated for 10 mins followed by substrate addition and further incubated for 2 hrs by fluorescence microtiter plate reader assay
T1 sequence (Q9UBN7 whole entry): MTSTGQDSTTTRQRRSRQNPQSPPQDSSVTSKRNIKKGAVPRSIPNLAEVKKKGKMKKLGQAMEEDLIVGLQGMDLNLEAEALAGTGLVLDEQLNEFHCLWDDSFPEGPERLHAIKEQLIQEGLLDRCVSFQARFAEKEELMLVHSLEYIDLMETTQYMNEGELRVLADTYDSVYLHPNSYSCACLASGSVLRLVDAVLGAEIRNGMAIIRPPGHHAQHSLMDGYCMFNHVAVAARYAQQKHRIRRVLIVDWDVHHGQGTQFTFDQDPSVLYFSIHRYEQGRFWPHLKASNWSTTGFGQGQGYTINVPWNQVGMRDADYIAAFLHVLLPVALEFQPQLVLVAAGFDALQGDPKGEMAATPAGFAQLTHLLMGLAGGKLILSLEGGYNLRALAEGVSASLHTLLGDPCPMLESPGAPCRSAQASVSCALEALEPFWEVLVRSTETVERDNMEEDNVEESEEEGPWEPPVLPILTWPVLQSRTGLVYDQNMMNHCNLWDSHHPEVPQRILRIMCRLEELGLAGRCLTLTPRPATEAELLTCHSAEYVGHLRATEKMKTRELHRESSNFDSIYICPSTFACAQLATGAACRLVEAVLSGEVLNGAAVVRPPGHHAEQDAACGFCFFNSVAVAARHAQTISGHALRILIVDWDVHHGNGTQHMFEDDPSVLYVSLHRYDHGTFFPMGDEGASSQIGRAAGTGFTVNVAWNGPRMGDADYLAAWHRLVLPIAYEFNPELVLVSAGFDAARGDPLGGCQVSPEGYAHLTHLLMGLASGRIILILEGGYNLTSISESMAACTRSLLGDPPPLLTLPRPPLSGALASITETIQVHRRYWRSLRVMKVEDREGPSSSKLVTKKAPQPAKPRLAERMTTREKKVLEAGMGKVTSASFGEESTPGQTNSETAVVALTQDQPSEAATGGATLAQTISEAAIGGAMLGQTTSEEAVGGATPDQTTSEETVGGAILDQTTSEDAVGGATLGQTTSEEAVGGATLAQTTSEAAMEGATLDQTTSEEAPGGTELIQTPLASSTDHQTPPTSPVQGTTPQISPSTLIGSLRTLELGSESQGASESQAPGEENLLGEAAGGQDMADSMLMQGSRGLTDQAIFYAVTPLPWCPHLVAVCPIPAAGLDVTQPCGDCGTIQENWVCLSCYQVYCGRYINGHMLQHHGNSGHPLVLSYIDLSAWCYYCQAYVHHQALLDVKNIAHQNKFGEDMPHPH

Histone deacetylase 1 [2] = biological target: T2, Histone deacetylase 1 (Homo sapiens, UniProt Q13547); assay: Inhibition of HDAC1 (unknown origin) using Ac-LeuGlyLys(Ac)-AMC as substrate preincubated for 10 mins followed by substrate addition and further incubated for incubated for 1 hrs by fluorescence microtiter plate reader assay
Histone deacetylase 2 [3] = biological target: T3, Histone deacetylase 2 (Homo sapiens, UniProt Q92769)
Histone deacetylase 8 [4] = biological target: T4, Histone deacetylase 8 (Homo sapiens, UniProt Q9BY41); assay: Inhibition of HDAC8 (unknown origin) using Ac-LeuGlyLys(tfa)-AMC as substrate preincubated for 10 mins followed by substrate addition and further incubated for incubated for 1 hrs by fluorescence microtiter plate reader assay
T4 sequence (Q9BY41 whole entry): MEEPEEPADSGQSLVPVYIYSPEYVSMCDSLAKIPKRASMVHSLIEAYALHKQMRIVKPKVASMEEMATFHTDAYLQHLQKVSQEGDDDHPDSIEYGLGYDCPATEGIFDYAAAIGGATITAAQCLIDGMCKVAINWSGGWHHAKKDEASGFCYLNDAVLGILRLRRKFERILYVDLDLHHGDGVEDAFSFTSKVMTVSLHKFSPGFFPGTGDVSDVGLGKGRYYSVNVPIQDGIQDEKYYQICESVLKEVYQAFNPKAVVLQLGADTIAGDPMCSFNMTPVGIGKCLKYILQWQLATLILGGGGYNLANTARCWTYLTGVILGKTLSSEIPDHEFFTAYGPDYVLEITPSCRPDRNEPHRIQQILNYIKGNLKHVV

Histone deacetylase 2 [5] = biological target: T3, Histone deacetylase 2; assay: Inhibition of HDAC2 (unknown origin)
Histone deacetylase 3 = Histone deacetylase 3 (Homo sapiens, UniProt O15379); assay: Inhibition of HDAC3 (unknown origin)
Histone deacetylase 1 [6] = biological target: T2, Histone deacetylase 1; assay: Inhibition of HDAC1 (unknown origin)
Histone deacetylase 8 [7] = biological target: T4, Histone deacetylase 8; assay: Inhibition of HDAC8 (unknown origin)
Homo sapiens [8] = species: Homo sapiens; assay: Selectivity ratio of IC50 for HDAC1 (unknown origin) to IC50 for HDAC6 (unknown origin)
Homo sapiens [9] = species: Homo sapiens; assay: Selectivity ratio of IC50 for HDAC2 (unknown origin) to IC50 for HDAC6 (unknown origin)
Homo sapiens [10] = species: Homo sapiens; assay: Selectivity ratio of IC50 for HDAC8 (unknown origin) to IC50 for HDAC6 (unknown origin)
Jurkat = assay: Antiproliferative activity against human Jurkat cells assessed as inhibition of cell proliferation after 48 hrs by MTT assay; assay type: functional, cell-based
Outline: (§1)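 Leukemia/myeloma lines grown in RPMI1640 with 10% FBS at 37 °C, 5% CO2; seeded at 3500–4000 cells/well, cultured overnight, then exposed to serial dilutions for 48 h.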

HL-60 [11] = assay: Induction of apoptosis in human HL-60 cells assessed as early apoptotic cells at 3 uM after 48 hrs by Annexin V-FITC/propidium iodide staining based flow cytometric analysis (reference value: […]%); assay type: functional
HL-60 [12] = assay: Antiproliferative activity against human HL-60 cells assessed as inhibition of cell proliferation after 48 hrs by MTT assay; assay type: functional, cell-based; conditions: HL-60, 48 h; outline: as §1
NCI-H929 = assay: Antiproliferative activity against human NCI-H929 cells assessed as inhibition of cell proliferation after 48 hrs by MTT assay; assay type: functional, cell-based; conditions: NCI-H929, 48 h; outline: as §1
HL-60 [13] = assay: Induction of apoptosis in human HL-60 cells assessed as viable cells at 3 uM after 48 hrs by Annexin V-FITC/propidium iodide staining based flow cytometric analysis (reference value: 93.4%); assay type: functional; conditions: read-out: Activity
Outline: (§2)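 HL-60 cells (1 × 10^6/well) exposed 48 h to compound dilutions, collected, PBS-washed, resuspended in Annexin V-FITC binding buffer, stained with propidium iodide and Annexin V-FITC for 15 min, then analysed by flow cytometry.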

KG-1 = assay: Antiproliferative activity against human KG-1 cells assessed as inhibition of cell proliferation after 48 hrs by MTT assay; assay type: functional, cell-based; conditions: KG-1, 48 h; outline: as §1
HUVEC = assay: Cytotoxicity against human HUVEC cells assessed as decrease in cell viability after 48 hrs by MTT assay; assay type: cell-based
Outline: (§3)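 Normal cells: HUVECs in RPMI1640 with 10% FBS plus 0.1% heparin, GEC-1 in RPMI1640 with 10% FBS. Seeded 8 h, then treated with serial dilutions for 48 h; 0.5% MTT for 4 h, supernatant removed, DMSO added, absorbance read at 570 nm.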

HL-60 [14] = assay: Induction of apoptosis in human HL-60 cells assessed as late apoptotic cells at 3 uM after 48 hrs by Annexin V-FITC/propidium iodide staining based flow cytometric analysis (reference value: 1.45%); assay type: functional; outline: as §2
[15] = Cytotoxicity against human GEC1 cells assessed as decrease in cell viability after 48 hrs by MTT assay; assay type: cell-based; conditions: GEC1, 48 h; outline: as §3
HEL = assay: Antiproliferative activity against human HEL cells assessed as inhibition of cell proliferation after 48 hrs by MTT assay; assay type: functional, cell-based; outline: as §1

T3 sequence (Q92769 whole entry): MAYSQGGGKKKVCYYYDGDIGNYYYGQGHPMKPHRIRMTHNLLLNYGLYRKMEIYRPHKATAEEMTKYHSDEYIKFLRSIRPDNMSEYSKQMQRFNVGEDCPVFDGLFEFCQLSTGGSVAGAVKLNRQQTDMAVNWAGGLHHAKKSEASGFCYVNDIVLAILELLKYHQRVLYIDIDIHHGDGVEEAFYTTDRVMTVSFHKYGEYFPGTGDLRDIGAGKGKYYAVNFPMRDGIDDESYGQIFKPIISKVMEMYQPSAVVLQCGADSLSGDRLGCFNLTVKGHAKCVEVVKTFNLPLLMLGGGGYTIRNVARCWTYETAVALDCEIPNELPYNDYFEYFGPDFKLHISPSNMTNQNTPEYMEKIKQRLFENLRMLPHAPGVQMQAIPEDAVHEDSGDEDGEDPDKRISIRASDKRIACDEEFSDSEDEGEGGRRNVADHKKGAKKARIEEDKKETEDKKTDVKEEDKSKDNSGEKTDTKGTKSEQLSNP
T2 sequence (Q13547 whole entry): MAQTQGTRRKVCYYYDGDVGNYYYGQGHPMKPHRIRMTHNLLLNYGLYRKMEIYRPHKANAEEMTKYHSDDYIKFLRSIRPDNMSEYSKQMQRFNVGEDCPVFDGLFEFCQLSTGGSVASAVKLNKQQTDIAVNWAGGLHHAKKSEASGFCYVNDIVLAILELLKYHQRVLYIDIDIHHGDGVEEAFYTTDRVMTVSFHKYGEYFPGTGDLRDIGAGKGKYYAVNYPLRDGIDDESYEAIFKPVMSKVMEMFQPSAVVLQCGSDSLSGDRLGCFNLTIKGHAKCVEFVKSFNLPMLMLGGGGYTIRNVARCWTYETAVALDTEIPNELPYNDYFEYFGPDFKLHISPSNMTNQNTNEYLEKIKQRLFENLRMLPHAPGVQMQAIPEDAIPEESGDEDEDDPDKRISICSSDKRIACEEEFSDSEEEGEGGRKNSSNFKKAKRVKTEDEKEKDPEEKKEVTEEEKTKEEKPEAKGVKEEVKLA
Chain of Histone deacetylase 3 (O15379 whole entry): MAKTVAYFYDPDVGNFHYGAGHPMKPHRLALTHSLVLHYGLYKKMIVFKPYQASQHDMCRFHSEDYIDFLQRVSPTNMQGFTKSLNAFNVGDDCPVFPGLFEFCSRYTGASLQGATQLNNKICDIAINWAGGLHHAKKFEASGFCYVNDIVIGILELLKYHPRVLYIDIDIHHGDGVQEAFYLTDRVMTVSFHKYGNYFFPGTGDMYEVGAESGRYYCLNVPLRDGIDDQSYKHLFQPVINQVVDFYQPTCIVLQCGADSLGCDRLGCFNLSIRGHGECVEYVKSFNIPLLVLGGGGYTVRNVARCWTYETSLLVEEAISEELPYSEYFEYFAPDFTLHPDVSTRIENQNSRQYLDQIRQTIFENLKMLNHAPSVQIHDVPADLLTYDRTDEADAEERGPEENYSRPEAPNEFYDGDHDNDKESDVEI

| SMILES | IC50 [1] [nM] | other results |
| --- | --- | --- |
| CC(C)(C)c1ccc(CN2CC(=O)N(Cc3ccc(C(=O)NO)cc3)C2=O)cc1 | 40.7 |  |
| CCCN1CC(=O)N(Cc2ccc(C(=O)NO)cc2)C1=O | 53.4 |  |
| O=C(NO)c1ccc(CN2C(=O)CN(Cc3ccc(Cl)cc3)C2=O)cc1 | 8.3 | IC50 (Histone deacetylase 1 [2]): 863 nM; IC50 (Histone deacetylase 2 [3]): 1080 nM; IC50 (Histone deacetylase 8 [4]): 994 nM |
| O=C(NO)c1ccc(CN2C(=O)CN(CCc3ccccc3)C2=O)cc1 | 21.7 |  |
| Cc1ccc(CN2CC(=O)N(Cc3ccc(C(=O)NO)cc3)C2=O)cc1 | 17.6 |  |
| CN1CC(=O)N(Cc2ccc(C(=O)NO)cc2)C1=O | 119 |  |
| COc1ccc(CN2CC(=O)N(Cc3ccc(C(=O)NO)cc3)C2=O)cc1 | 28.2 |  |
| CC(C)(C)OC(=O)Nc1ccc(-c2cc(NC(=O)CCCCCCC(=O)NO)no2)cc1 |  | IC50 (Histone deacetylase 2 [5]): 252 nM; IC50 (Histone deacetylase 3): 0.42 nM; IC50 (Histone deacetylase 1 [6]): 271 nM; IC50 (Histone deacetylase 8 [7]): 6850 nM |
| O=C(NO)c1ccc(CN2C(=O)C(Cc3ccccc3)N(Cc3cccc4ccccc34)C2=O)cc1 (racemic) | 28.8 |  |
| O=C(NO)c1ccc(CN2C(=O)NC(Cc3ccc(Cl)cc3)(c3ccccc3)C2=O)cc1 (racemic) | 54 |  |
| O=C(NO)c1ccc(CN2C(=O)C(Cc3ccccc3)N(Cc3ccc(Cl)cc3)C2=O)cc1 (racemic) | 6 | IC50 (Histone deacetylase 1 [2]): 8180 nM; Ratio IC50 (Homo sapiens [8]): 1360; Ratio IC50 (Homo sapiens [9]): 1380; IC50 (Histone deacetylase 2 [3]): 8260 nM; Ratio IC50 (Homo sapiens [10]): 664; IC50 (Histone deacetylase 8 [4]): 3990 nM |
| O=C(NO)c1ccc(CN2C(=O)C(Cc3ccccc3)N(Cc3ccc4ccccc4c3)C2=O)cc1 (racemic) | 25.1 |  |
| CCCN1C(=O)N(Cc2ccc(C(=O)NO)cc2)C(=O)C1CC(C)C (racemic) | 174 |  |
| O=C(NO)c1ccc(CN2C(=O)C(Cc3ccccc3)N(Cc3ccccn3)C2=O)cc1 (racemic) | 4.8 | IC50 (Histone deacetylase 1 [2]): 3420 nM; IC50 (Histone deacetylase 2 [3]): 5080 nM; IC50 (Histone deacetylase 8 [4]): 7830 nM |
| O=C(NO)c1ccc(CN2C(=O)NC(Cc3ccccc3)(c3ccccc3)C2=O)cc1 (racemic) | 71.9 |  |
| COc1ccc(CN2C(=O)N(Cc3ccc(C(=O)NO)cc3)C(=O)C2Cc2ccccc2)cc1 (racemic) | 102 |  |
| CC(C)CC1C(=O)N(Cc2ccc(C(=O)NO)cc2)C(=O)N1C (racemic) | 251 |  |
| O=C(NO)c1ccc(CN2C(=O)NC(Cc3ccc4ccccc4c3)(c3ccccc3)C2=O)cc1 (racemic) | 74.6 |  |
| Cc1ccc(CC2(c3ccccc3)NC(=O)N(Cc3ccc(C(=O)NO)cc3)C2=O)cc1 (racemic) | 82.4 |  |
| CN1CCc2c(c3ccccc3n2Cc2ccc(C(=O)NO)cc2)C1 [TUBASTATIN A] |  | IC50 (Jurkat): 14600 nM; Activity (HL-60 [11]): 6.12%; IC50 (HL-60 [12]): 4090 nM; IC50 (NCI-H929): 15400 nM; viability at 3 µM (HL-60 [13]): 87.6%; IC50 (KG-1): 8820 nM; IC50 (HUVEC): 69200 nM; Activity (HL-60 [14]): 6.24%; IC50 [15]: 48600 nM; IC50 (HEL): 8090 nM |

Further lines, with some results ahead:

| IC50 [1] [nM] | SMILES | other results |
| --- | --- | --- |
| 13.1 | O=C(NO)c1ccc(CN2C(=O)CN(Cc3ccc4ccccc4c3)C2=O)cc1 |  |
| 12.5 | O=C(NO)c1ccc(CN2C(=O)CN(Cc3ccccc3)C2=O)cc1 |  |
| 24.7 | O=C(NO)c1ccc(CN2C(=O)NC(CCc3ccccc3)(c3ccccc3)C2=O)cc1 (racemic) |  |
| 37.8 | Cc1ccc(CN2C(=O)N(Cc3ccc(C(=O)NO)cc3)C(=O)C2Cc2ccccc2)cc1 (racemic) |  |
| 56.9 | CCCN1C(=O)N(Cc2ccc(C(=O)NO)cc2)C(=O)C1Cc1ccccc1 (racemic) |  |
| 21.3 | O=C(NO)c1ccc(CN2C(=O)C(Cc3ccccc3)N(Cc3ccccc3)C2=O)cc1 (racemic) |  |
| 115 | CC(C)(C)c1ccc(CC2(c3ccccc3)NC(=O)N(Cc3ccc(C(=O)NO)cc3)C2=O)cc1 (racemic) |  |
| 50.9 | CCCC1(c2ccccc2)NC(=O)N(Cc2ccc(C(=O)NO)cc2)C1=O (racemic) |  |
| 72.4 | COc1ccc(CC2(c3ccccc3)NC(=O)N(Cc3ccc(C(=O)NO)cc3)C2=O)cc1 (racemic) |  |
| 91.9 | O=C(NO)c1ccc(CN2C(=O)NC(Cc3cccc4ccccc34)(c3ccccc3)C2=O)cc1 (racemic) |  |
| 74.9 | CC1(c2ccccc2)NC(=O)N(Cc2ccc(C(=O)NO)cc2)C1=O (racemic) |  |
| 139 | CC(C)(C)c1ccc(CN2C(=O)N(Cc3ccc(C(=O)NO)cc3)C(=O)C2Cc2ccccc2)cc1 (racemic) |  |
| 20.2 | O=C(NO)c1ccc(CN2C(=O)C(Cc3ccccc3)N(CCc3ccccc3)C2=O)cc1 (racemic) |  |
| 108 | CN1C(=O)N(Cc2ccc(C(=O)NO)cc2)C(=O)C1Cc1ccccc1 (racemic) |  |
| 129 | CC(C)CC1C(=O)N(Cc2ccc(C(=O)NO)cc2)C(=O)N1Cc1ccccc1 (racemic) |  |
| 13.9 | O=C(NO)c1ccc(CN2C(=O)C(Cc3ccccc3)N(Cc3ccncc3)C2=O)cc1 (racemic) |  |
